# Experimental data as given in PMC3171079 (The Journal of General Physiology, 2011).
# Entries after “also recorded” stand apart in the source; their conditions may differ.
# Experiments:
# [1] = system: Cx26/Cx32T junctional channels; experiment: Parachute assay for gap junctional communication; format: cell-based, rat; conditions: n = 4–9
# Summary of the method: (§1)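 Parachute dye-coupling assay. Connexin-expressing HeLa donor cells were labelled for 30 min at 37°C with 10 µM CM-DiI plus 5 µM calcein-AM, washed in PBS/glucose, trypsinized and seeded at ~1:150 onto semi-confluent unlabelled receiver monolayers. Cells attached for 3 h at 37°C with extracellular taurine. Calcein-positive receivers per DiI-labelled donor were averaged and normalized to control cultures.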
# [2] = system: nontagged Cx26 junctional channels; experiment: Parachute assay for gap junctional communication; format: cell-based; conditions: n = 4–9; for Intercellular calcein transfer: extracellular taurine, normalized to control
# Summary of the method: as §1
# [3] = system: Cx26T/Cx32 hemichannels; experiment: Hemichannel calcein uptake by HeLa cells; format: cell-based, rat; conditions: extracellular taurine, low [Ca2+]ex; n = 3
# [4] = system: hemichannels that contained connexin26 (Cx26), homomeric or with Cx32 (heteromeric); conditions: cytoplasmic concentrations; ref Tao and Harris, 2004; cited from earlier work
# [5] = 37°C; source not given; cited from earlier work
# [6] = system: homomeric Cx26Tc hemichannels; experiment: TSF liposome hemichannel activity, tag cleaved; format: biochemical, rat; conditions: 10 mM taurine; tag cleaved (LVPR left); n = 5–8
# Summary of the method: (§2)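 Tagged rat hemichannels were anti-HA immunopurified from dox-induced Tet-On HeLa, then cleaved with 2 U thrombin for 18 h at 4°C, leaving LVPR at the C-terminus. They were reconstituted by gel filtration into rhod-PE-labelled liposomes in urea buffer, then centrifuged for 3 h at 37°C through iso-osmolar urea/sucrose gradients containing aminosulfonate. Band densities were read by refractometry. Lower-band fraction was Poisson-corrected, normalized per preparation and pooled.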
# [7] = system: untagged heteromeric Cx26/Cx32 hemichannels; experiment: TSF liposome hemichannel activity, untagged; format: biochemical; conditions: with AS treatment
# [8] = system: Cx26CL (15N-labeled); experiment: 1H-15N HSQC NMR interaction; format: binding, rat; conditions: 10 µM Cx26CL, pH 7.0, 42°C, 6% LPPG, 20 mM MES
# [9] = system: Cx26CT–^biotCL3 interaction; experiment: CT+CL peptide-binding assay; parameters: species or system rat
# [10] = system: untagged homomeric Cx26 hemichannels; experiment: TSF liposome hemichannel activity, untagged; format: biochemical; conditions: with AS treatment
# [11] = system: Cx32T junctional channels; experiment: Parachute assay for gap junctional communication; format: cell-based, rat; conditions: extracellular taurine; normalized to control; n = 4–9
# Summary of the method: as §1
# [12] = system: homomeric Cx32Tc hemichannels; experiment: TSF liposome hemichannel activity, tag cleaved; format: biochemical, rat
# Summary of the method: as §2
# [13] = system: homomeric Cx32T hemichannels; experiment: TSF liposome hemichannel activity; format: biochemical, rat; conditions: taurine-exposed liposomes
# Summary of the method: (§3)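 Rat connexins carrying a C-terminal thrombin-site–HA(HN)6 tag were expressed in Tet-On HeLa (1 µg/ml dox, 48 h). Hemichannels were octylglucoside-solubilized, anti-HA immunopurified and reconstituted into PC/PS/rhod-PE liposomes entrapping urea buffer. Taurine was present in iso-osmolar urea/sucrose gradients (300,000 gav, 3 h, 37°C). Bands were followed by rhod-PE fluorescence, densities by refractometry at 25°C. Lower-band fraction was Poisson-corrected and normalized to the preparation maximum.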
# [14] = system: Cx26T/Cx32 junctional channels; experiment: Parachute assay for gap junctional communication; format: cell-based, rat; conditions: extracellular taurine; normalized to control; n = 4–9
# [15] = system: heteromeric Cx26/Cx32Tc hemichannels; experiment: TSF liposome hemichannel activity, tag cleaved; format: biochemical, rat
# Summary of the method: as §2
# [16] = system: heteromeric Cx26T/Cx32 hemichannels; experiment: TSF liposome hemichannel activity; format: biochemical, rat
# Summary of the method: as §3
# [17] = system: heteromeric Cx26/Cx32T hemichannels; experiment: TSF liposome hemichannel activity; format: biochemical, rat; conditions: taurine-exposed liposomes
# Summary of the method: as §3
# [18] = system: Cx26CL–Cx26CT complex; experiment: 1H-15N HSQC NMR, effect of taurine on CL–CT complex; format: binding, rat; conditions: pH 7.0, 42°C
# [19] = system: Cx26/Cx32T hemichannels; experiment: Hemichannel calcein uptake by HeLa cells; format: cell-based, rat; conditions: extracellular taurine, low [Ca2+]ex; n = 3
# [20] = system: the different tagged connexin hemichannels other than Cx26/Cx32T; experiment: Hemichannel calcein uptake by HeLa cells; format: cell-based, rat; conditions: extracellular taurine, low [Ca2+]ex; n = 3
# [21] = system: nontagged Cx26 hemichannels; experiment: Hemichannel calcein uptake by HeLa cells; format: cell-based; conditions: extracellular taurine, low [Ca2+]ex; n = 3
# Summary of the method: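 HeLa clone stably expressing nontagged Cx26. Semi-confluent monolayers were washed, then loaded for 30 min at 37°C in low-Ca buffer (0.5 mM CaCl2, 30 mM KCl, 11 mM glucose, Tris pH 7.4) with 100 µM calcein, with or without taurine. Cells were washed in 2 mM Ca buffer and imaged. Dye-containing cells were counted, and each taurine condition was normalized to its own taurine-free control.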
# [22] = system: heteromeric Cx26Tc/Cx32 hemichannels; experiment: TSF liposome hemichannel activity, tag cleaved; format: biochemical, rat
# Summary of the method: as §2
# [23] = system: homomeric Cx26T hemichannels; experiment: TSF liposome hemichannel activity; format: biochemical, rat
# Summary of the method: as §3
# [24] = extracellular HEPES in presence of extracellular taurine
# [25] = tag cleaved (LVPR left), n = 5–8
# [26] = up to 50 mM of protonated taurine
# [27] = 30 mM taurine, 4 mM Cx26CT, 10 µM Cx26CL
compound,measurement,setting,value
O=S(=O)(O)CCN1CCN(CCO)CC1 [HEPES],Block of taurine effect on junctional channel permeability of calcein,[1]; [24],effectively eliminated the taurine effect; also recorded: AS insensitive
same,Block of taurine effect on junctional calcein transfer,[2]; [24],eliminated by HEPES; also recorded: restored AS insensitivity
"NCCS(=O)(=O)O [taurine, β-aminosulfonic acid]",Calcein dye uptake,[3],absence of effect
same,Intercellular calcein transfer,"[1]; extracellular taurine, normalized to control",decreased
same,Inhibition of Cx26-containing hemichannels by cytoplasmic AS,[4],inhibitory at cytoplasmic concentrations
same,pKa,[5],8.8
same,AS effect on hemichannel activity (TSF),[6],remained AS insensitive
same,Occlusion of hemichannels (TSF band shift from lowest to upper band),[7],full occlusion of the hemichannels
same,Interaction with Cx26CL by NMR (resonance peaks affected),[8]; 30 mM taurine,taurine interacts with the Cx26CL at some residues (peaks iii and iv)
same,Intercellular calcein transfer,[2],markedly reduced
same,Intercellular calcein transfer,[2]; listed as AS,substantially reduced
same,Taurine concentration for complete dissociation of CL–CT peptides,"[9]; 10 µM ^biotCL3, not fit to any standard binding isotherm",~5 mM
same,Disruption of CL–CT peptide interaction,"[9]; 1 mM taurine, pH 6.5, 10 µM ^biotCL3",Approximately 50%
same,Effect of taurine on Cx26CT–CL3 interaction,"[9]; 10 mM taurine, 10 µM CL peptide",substantial but not complete dissociation; also recorded: substantially reduced
same,Concentration dependence of disruption of CL–CT interaction,"[9]; pH 6.5 and 7.4, 10 µM ^biotCL3",a linear function of the log of taurine concentration
same,pH dependence of taurine disruption of CL–CT interaction,"[9]; pH 6.5 versus 7.4, 10 µM ^biotCL3",substantially greater at the lower pH
same,Occlusion of hemichannels (TSF band shift from lowest to upper band),[10],full occlusion of the hemichannels
same,Intercellular calcein transfer,[11],unchanged compared with controls
same,AS sensitivity of hemichannel activity (TSF),[12]; [25],AS insensitive
same,Pore narrowing (intermediate band in TSF),[12]; taurine-exposed liposomes,do not form intermediate bands
same,Pore narrowing (intermediate band in TSF),[13],do not form intermediate bands
same,Intercellular calcein transfer,[14],not in the Cx26T/Cx32 cells or the Cx26T cells
same,AS sensitivity of hemichannel activity (TSF),[15]; [25],AS sensitive
same,Pore narrowing (intermediate band in TSF),[15]; taurine-exposed liposomes,do not form intermediate bands
same,Pore narrowing (intermediate band in TSF),[16]; taurine-exposed liposomes,do not form intermediate bands
same,Inhibition of hemichannels (TSF),[16]; [26],not inhibited
same,Pore narrowing (intermediate band in TSF),[17],do not form intermediate bands
same,"Effect on Cx26CL–Cx26CT complex by NMR, Fig. 8 B peaks",[18]; [27],a negligible effect of taurine on the Cx26CL–Cx26CT complex
same,"Effect on Cx26CL–Cx26CT complex by NMR, Fig. 8 D peaks",[18]; [27],move to unique positions in the presence of both taurine and the Cx26CT
same,"Effect on Cx26CL–Cx26CT interaction by NMR, Fig. 8 C peaks",[18]; [27],taurine reverses the Cx26CL–Cx26CT interaction at this position
same,Mode of action on Cx26CT–Cx26CL interaction,[18]; concluded from NMR,competitive inhibitor of the interaction between Cx26CT and the Cx26CL
same,Completeness of inhibition of dye uptake,[19],not complete
same,Calcein dye uptake,[20],absence of effect
same,Calcein hemichannel uptake,[21],markedly reduced
same,AS inhibition of hemichannel activity (TSF),"[22]; 10 mM taurine, tag cleaved (LVPR left), n = 5–8",AS inhibition was restored
same,Pore narrowing (intermediate band in TSF),[22]; taurine-exposed liposomes,do not form intermediate bands
same,Effect on pore diameter (TSF band density),[23]; 10 mM AS (taurine),no discernable effect on the pore diameter
same,Inhibition of hemichannels (TSF),[23]; [26],not inhibited
Cx26CT: peptide with sequence corresponding to the Cx26CT (residues 213–226) (LFIRYCSGKSKRPV),Interaction with Cx26CL by NMR (resonance peaks affected),[8]; 4 mM Cx26CT,more resonance peaks are affected by the Cx26CT than by taurine
